ChEMBL document CHEMBL1781999, “Lead optimization of aryl and aralkyl amine-based triazolopyrimidine inhibitors of Plasmodium falciparum dihydroorotate dehydrogenase with antimalarial activity in mice” (J Med Chem, 2011)
Values after ≈ are worked out from the molar mass of the structure shown.

Tests used:
Plasma = experiment: (§1) Plasma protein binding in human by albumin chromatographic method; assay type: ADME, cell-free
Plasmodium falciparum = experiment: Antimalarial activity against Plasmodium falciparum 3D7 infected in human A positive erythrocytes by [3H]hypoxanthine uptake assay in presence of serum in medium; assay type: functional, organism-based
Procedure, shortened: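 Growth read by [3H]-hypoxanthine uptake. Each concentration run in quadruplicate and fitted to a four-parameter variable-slope log[I]-response model for 50% growth inhibition.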

[1] = Partition coefficient, log D of the compound at pH 7.4 by UV-HPLC analysis; settings: octanol/water
[2] = Aqueous solubility of the compound in phosphate buffer at pH 6.5; assay type: physicochemical
Procedure, shortened: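 Non-equilibrium solubility. Concentrated DMSO stocks were diluted into pH 6.5 phosphate buffer (final DMSO 1% v/v) and precipitation was monitored by nephelometry. Solubility is given as the concentration range just before a turbidity signal rose above background.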

[3] = as §1; assay type: ADME, cell-free; settings: read-out: PPB (converted)
[4] = Inhibition of His6-tagged recombinant Plasmodium berghei dihydroorotate dehydrogenase expressed in Escherichia coli using L-dihydroorotate as substrate after 10 to 15 mins by DCIP dye-based assay; settings: in the assay text read “5 to 10 mins” for “10 to 15 mins”
Procedure, shortened: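 Truncated soluble enzyme lacking the N-terminal membrane domain. Final concentrations: 0.2 mM L-dihydroorotate, 0.02 mM CoQD, 0.12 mM DCIP. Reaction started with 10 nM enzyme and read at 600 nm for 5–10 min at 20 °C. Inhibitor 0.01–100 μM in 3-fold steps, in triplicate. IC50 from a three-parameter fit of vi/vo from initial rates.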

Mus musculus [5] = experiment: Toxicity in Swiss mouse assessed as adverse effect at 20 mg/kg, po measured after 24 hrs; assay type: organism-based; parameters: dose 20 mg/kg, route oral; settings: in vivo
[6] = target: T1, Dihydroorotate dehydrogenase (Plasmodium falciparum, UniProt Q54A96); experiment: Inhibition of His6-tagged recombinant Plasmodium falciparum dihydroorotate dehydrogenase expressed in Escherichia coli using L-dihydroorotate as substrate after 5 to 10 mins by DCIP dye-based assay
T1 sequence (Q54A96 whole entry): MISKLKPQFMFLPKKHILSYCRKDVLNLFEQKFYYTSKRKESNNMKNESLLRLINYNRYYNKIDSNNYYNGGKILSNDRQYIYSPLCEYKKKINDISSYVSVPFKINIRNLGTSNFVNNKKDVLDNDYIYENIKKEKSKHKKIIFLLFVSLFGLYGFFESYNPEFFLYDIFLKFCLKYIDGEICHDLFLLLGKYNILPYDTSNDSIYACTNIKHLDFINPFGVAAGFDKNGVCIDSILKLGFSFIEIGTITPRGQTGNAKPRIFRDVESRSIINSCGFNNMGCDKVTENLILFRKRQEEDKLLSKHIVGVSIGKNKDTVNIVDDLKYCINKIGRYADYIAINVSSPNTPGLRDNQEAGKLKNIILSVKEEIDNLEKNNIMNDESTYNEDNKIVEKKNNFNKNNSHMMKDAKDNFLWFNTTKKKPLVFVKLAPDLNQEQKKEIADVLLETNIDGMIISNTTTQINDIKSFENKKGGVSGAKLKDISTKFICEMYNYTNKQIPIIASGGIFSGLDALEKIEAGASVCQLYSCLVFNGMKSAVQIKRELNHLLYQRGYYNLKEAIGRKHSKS

Mus musculus [7] = experiment: Cmax in Swiss mouse at 20 mg/kg, po measured after 24 hrs by LC-MS analysis; assay type: ADME, organism-based; parameters: dose 20 mg/kg, route oral; settings: in vivo
Procedure, shortened: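 Non-fasted male Swiss outbred mice given a single oral gavage dose in 0.5% w/v sodium carboxymethylcellulose, 0.5% v/v benzyl alcohol, 0.4% v/v Tween 80. One mouse per time point, cardiac blood under isoflurane, sampling to 24 h. Plasma stabilized, acetonitrile-precipitated, quantified by LC-MS against blank-plasma standards; Cmax read from concentration-time profile.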

Liver = experiment: Intrinsic clearance in mouse liver microsome assessed per mg of protein at 1 uM after 60 mins by LC-MS analysis; assay type: ADME; settings: microsomes, 1 h
Procedure, shortened: (§2)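 Microsomal stability. Compound at 1 μM with liver microsomes (0.4 mg/mL protein) in 0.1 M phosphate pH 7.4 at 37 °C. Started with an NADPH-regenerating system plus MgCl2; controls lacked NADPH. Quenched with cold acetonitrile at time points up to 60 min. Parent loss measured by LC-MS and fitted to exponential decay to give CLint.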

Liver microsomes = experiment: (§3) Intrinsic clearance in human liver microsome assessed per mg of protein at 1 uM after 60 mins by LC-MS analysis; assay type: ADME; settings: microsomes, 1 h, 1 µM; procedure, shortened: as §2
Mus musculus [8] = experiment: Time duration above 1 uM plasma concentration in Swiss mouse at 20 mg/kg, po; assay type: ADME, organism-based; parameters: dose 20 mg/kg, route oral; settings: in vivo
Procedure, shortened: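 Non-fasted male Swiss outbred mice given a single gavage dose in suspension (0.5% Na-CMC, 0.5% benzyl alcohol, 0.4% Tween 80). One mouse per time point; blood taken by cardiac puncture under isoflurane into stabilizer over 24 h. Plasma measured by LC-MS; time above 1 μM read directly from the concentration-time profile.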

[9] = target: Dihydroorotate dehydrogenase (quinone), mitochondrial (Homo sapiens, UniProt Q02127); experiment: Inhibition of His6-tagged recombinant human dihydroorotate dehydrogenase expressed in Escherichia coli using L-dihydroorotate as substrate after 5 to 10 mins by DCIP dye-based assay
Sequence of Dihydroorotate dehydrogenase (quinone), mitochondrial (Q02127 whole entry): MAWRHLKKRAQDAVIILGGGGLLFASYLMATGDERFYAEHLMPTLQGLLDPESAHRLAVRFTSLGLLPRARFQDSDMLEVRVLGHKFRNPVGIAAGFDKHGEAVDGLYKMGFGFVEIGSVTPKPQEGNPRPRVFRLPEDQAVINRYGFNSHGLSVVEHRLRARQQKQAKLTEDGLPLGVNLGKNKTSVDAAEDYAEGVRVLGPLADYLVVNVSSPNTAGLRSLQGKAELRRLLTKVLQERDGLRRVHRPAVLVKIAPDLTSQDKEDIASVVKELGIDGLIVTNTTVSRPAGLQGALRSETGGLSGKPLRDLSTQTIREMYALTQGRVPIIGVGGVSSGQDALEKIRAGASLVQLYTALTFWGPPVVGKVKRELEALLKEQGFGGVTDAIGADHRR

[10] = Inhibition of His6-tagged recombinant Plasmodium berghei dihydroorotate dehydrogenase expressed in Escherichia coli using L-dihydroorotate as substrate after 5 to 10 mins by DCIP dye-based assay
[11] = Antimalarial activity against Plasmodium berghei ANKA NK65 infected in Swiss Webster mouse assessed as reduction of parasitemia level at 2 mg/kg, po qd administered for 4 days measured 24 hrs after last dose by light microscopic analysis; assay type: functional; parameters: scale not given: the % may be the effect or the level left
Procedure, shortened: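 Female Swiss Webster mice, 8-10 weeks old (20-22 g), infected intraperitoneally with 2 × 10^7 P. berghei NK65 ANKA-infected erythrocytes. Oral doses in CMC vehicle (200 μL), first given 3 h post-infection, then at 24, 48 and 72 h. Parasitemia followed daily from 24 h by light microscopy at 1000× oil immersion, counting ≥10 fields of >100 erythrocytes. Mice losing ≥20% body weight were euthanized.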

[12] = Antimalarial activity against Plasmodium berghei ANKA NK65 infected in po dosed Swiss Webster mouse assessed as reduction of parasitemia level administered qd for 4 days measured 24 hrs after last dose by light microscopic analysis; assay type: functional
[13] = as §3; assay type: ADME, microsomes; settings: liver microsomes; procedure, shortened: as §2
[14] = phosphate buffer, read-out: solubility

SMILES	EC50 (Plasmodium falciparum) [nM]	logD [1]	solubility [2, 14] [µM]	fraction unbound [3]	IC50 [4] [nM]	Activity (Mus musculus [5])	IC50 [6] [nM]	Cmax (Mus musculus [7]) [nM]	CL (Liver) [µL/min/mg]	CL (Liver microsomes) [µL/min/mg]	further results
O=C1C(O)=C([C@H]2CC[C@H](c3ccc(Cl)cc3)CC2)C(=O)c2ccccc21 [ATOVAQUONE]	1.5										PPB (Plasma): 87%
Cc1cc(NC2Cc3ccccc3C2)n2ncnc2n1	400	2.5	188 (≈ 49.9 µg/mL)	0.239	2400	Non-toxic	500	500	32	< 5	
Cc1cc(Nc2ccc3c(c2)CCCC3)n2ncnc2n1	160	3.4	89 (≈ 24.9 µg/mL)	0.045	190	Non-toxic		2200	361	72	Time (Mus musculus [8]): 1 h; IC50 [9]: > 100000 nM
Cc1cc(Nc2ccc(C(C)(C)C)c(F)c2)n2ncnc2n1	97	3.5		0.036		Non-toxic	35	250	68	32	IC50 [10]: 110 nM; solubility ([2]; buffer): < 2.7 µM
CCCc1c(C)nc2ncnn2c1Nc1ccc(C)cc1	> 10000						> 100000				IC50 [10]: > 100000 nM; IC50 [9]: > 100000 nM
Cc1cc(Nc2ccc3sccc3c2)n2ncnc2n1	66	2.6	22 (≈ 6.19 µg/mL)	0.102	600	Non-toxic	90	400	162	64	
Cc1cc(NC2CCc3ccccc3C2)n2ncnc2n1 (stereo not given)	1800	2.9			2300	Non-toxic	540	7800	35	< 5	Time (Mus musculus [8]): 6 h; solubility ([2]; buffer): > 358 µM
CCN(CC)CCCC(C)Nc1ccnc2cc(Cl)ccc12 (stereo not given) [CHLOROQUINE]											PPB (Plasma): 87%; Activity [11]: 50%; ED50 [12]: 1.8 mg/kg
C[C@H]1[C@H](OC(=O)CCC(=O)O)O[C@@H]2O[C@@]3(C)CC[C@H]4[C@H](C)CC[C@@H]1[C@@]24OO3 [ARTESUNATE]											ED50 [12]: 5.9 mg/kg
Cc1cc(Nc2ccc(C(C)C)cc2)n2ncnc2n1	780	3	47 (≈ 12.6 µg/mL)	0.087	880	Non-toxic	220	800	241	30	IC50 [9]: > 100000 nM
Cc1cc(Nc2ccc(C(F)(F)F)cc2)n2ncnc2n1		2.5	21 (≈ 6.16 µg/mL)	0.131							microsomal CLint at 1 µM [13]: 8 µL/min/mg
Cc1cc(Nc2ccc(NC(C)(C)C)cc2)n2ncnc2n1	> 5000						> 50000				IC50 [10]: > 100000 nM
OC(c1cc(C(F)(F)F)nc2c(C(F)(F)F)cccc12)C1CCCCN1 (stereo not given) [MEFLOQUINE]											ED50 [12]: 3.8 mg/kg
